This note sets out measurements from ChEMBL document CHEMBL1136251, “Synthesis and biological evaluation of menthol-based derivatives as inhibitors of plasminogen activator inhibitor-1 (PAI-1)” (Bioorg Med Chem Lett, 2003).

In data set [1] the target is T1, Plasminogen activator inhibitor 1 (Homo sapiens, UniProt P05121). Briefly: Plasminogen Activator Inhibitor-1 (PAI-1) activity was determined by inhibition of Urokinase-type plasminogen activator using primary assay. Summed up:
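Human recombinant PAI-1 (6 nM) preincubated with compound for 2 min at room temperature in 50 mM Tris-HCl, 150 mM NaCl, 2.5 mM CaCl2, 0.1% PEG 6000, pH 7.5. Human kidney urokinase (0.0175 units/mL) added for a further 2 min, then chromogenic substrate S2444. Rate of absorbance change read at 405 nm. Controls with uPA alone and uPA plus PAI-1 on each plate. IC50 taken from dose-response curve fit.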

Data set [2] in a line: Bioavailability in rat (cannulated) (dose 2 mg/kg). In kind it is ADME, organism-based. Conditions: in vivo. Summed up: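 Given intravenously and orally at 2 mg/kg to cannulated conscious rats. Vehicle: 94% PEG/2% 0.1HCl/4% EtOH solution.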
Data set [3] deals with T1, Plasminogen activator inhibitor 1. Briefly: Plasminogen Activator Inhibitor-1 (PAI-1) activity was determined using plasma clot lysis assay. In kind it is functional, cell-free. The method in brief: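 Pooled human plasma diluted 1:3 in 150 mM NaCl, 2 mM CaCl2, 20 mM Hepes, pH 7.4. Clotting started with human thrombin (30 nM), with exogenous human tPA (4 nM) present. Lysis followed at 37 °C by absorbance at 405 nm.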

T1 sequence (P05121 whole entry): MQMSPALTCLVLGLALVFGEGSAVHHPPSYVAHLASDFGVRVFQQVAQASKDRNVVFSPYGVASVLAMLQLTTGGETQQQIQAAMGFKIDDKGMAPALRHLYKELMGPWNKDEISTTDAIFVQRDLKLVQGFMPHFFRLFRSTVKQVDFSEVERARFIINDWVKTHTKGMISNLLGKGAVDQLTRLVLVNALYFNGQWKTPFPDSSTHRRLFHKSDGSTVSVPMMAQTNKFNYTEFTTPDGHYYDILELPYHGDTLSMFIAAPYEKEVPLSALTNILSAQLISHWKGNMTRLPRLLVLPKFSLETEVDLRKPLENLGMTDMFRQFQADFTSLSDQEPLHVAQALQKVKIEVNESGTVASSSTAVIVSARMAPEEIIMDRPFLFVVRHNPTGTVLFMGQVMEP

In general, IC50 refers to the concentration that inhibits the measured activity by half. With `CC(C)[C@@H]1CC[C@@H](C)C[C@H]1OCC(=O)Nc1cc(N2CCCC2C(=O)O)ccc1[N+](=O)[O-]` (some centres undefined), the midpoint of inhibition in data set [1], the IC50, lay at 2200 nM. Same read-out and setting: to `COc1cc(C(=O)O)c(Oc2c(CNc3ccc(CNC(=O)CO[C@@H]4C[C@H](C)CC[C@H]4C(C)C)cc3)c(O)cc(C)c2C(N)=O)c(O)c1C` belongs 600 nM; to `COc1cccc(CNc2ccc(CNC(=O)CO[C@@H]3C[C@H](C)CC[C@H]3C(C)C)cc2)c1Oc1ncccc1C(=O)O`, 500 nM; to `CC(C)[C@@H]1CC[C@@H](C)C[C@H]1OCC(=O)NCc1ccc(NCc2cc([N+](=O)[O-])ccc2O)cc1`, 2700 nM. By bioavailability is commonly meant the share of a dose that reaches the circulation, judged against a reference dose that is usually intravenous. A high value points to much systemic uptake. Consider `CC(C)[C@@H]1CC[C@@H](C)C[C@H]1OCC(=O)Nc1cc(N2CCC(C(=O)O)CC2)ccc1[N+](=O)[O-]`, for which the bioavailability in data set [2] is < 10%. Further, the IC50 in data set [3] amounted to 10 nM; in data set [1], 940 nM. On the same counts, the results for `COc1cccc(CNc2ccc(CNC(=O)CO[C@@H]3C[C@H](C)CC[C@H]3C(C)C)cc2)c1Oc1ccc([N+](=O)[O-])cc1C(=O)O` are 94%, 100 nM and 1200 nM.

Take `CC(C)[C@@H]1CC[C@@H](C)C[C@H]1OCC(=O)Nc1cc(N2CC(C(=O)O)C2)ccc1[N+](=O)[O-]`: in data set [1], the IC50 was 2900 nM.

For `COc1cc(C(=O)O)c(Oc2c(CNc3ccc(CNC(=O)CO[C@@H]4C[C@H](C)CC[C@H]4C(C)C)cc3)c(O)cc(C)c2C(=O)O)c(O)c1C`, inhibition in data set [1] was half-maximal at 1800 nM (IC50). On the same count and under the same terms, to `COc1cc(C(=O)O)c2c(c1C)OC(=O)c1c(C)cc(O)c(CNc3ccc(NC(=O)CO[C@@H]4C[C@H](C)CC[C@H]4C(C)C)nc3)c1O2` belongs 530 nM. On the same count and under the same terms, to `COc1cc(C(=O)O)c2c(c1C)OC(=O)c1c(C)cc(O)c(CNc3ccc(CCNC(=O)CO[C@@H]4C[C@H](C)CC[C@H]4C(C)C)cc3)c1O2` belongs 3900 nM.

With `CC(C)[C@@H]1CC[C@@H](C)C[C@H]1OCC(=O)Nc1cc(Oc2cccc(C(=O)O)c2)ccc1[N+](=O)[O-]`, in data set [2], the bioavailability was < 10%. For the same compound, the half-inhibitory concentration (IC50) in data set [3] came out at 100 nM; in data set [1] it was 400 nM. With `CC(C)[C@@H]1CC[C@@H](C)C[C@H]1OCC(=O)NCc1ccc(NCc2ccccc2)cc1`, the IC50 in data set [1] was > 15000 nM.

On to `CC(C)[C@@H]1CC[C@@H](C)C[C@H]1OCC(=O)NCc1ccc(NCc2ccccc2Oc2ccccc2)cc1`, for which the IC50 in data set [1] was > 15000 nM. Consider `CC(C)[C@@H]1CC[C@@H](C)C[C@H]1OCC(=O)NCc1ccc(NCc2ccncc2)cc1`, for which the IC50 in data set [1] is > 15000 nM. Same read-out and setting: to `CC(C)[C@@H]1CC[C@@H](C)C[C@H]1OCC(=O)NCc1ccc(NCc2c(F)cccc2Oc2c(O)cccc2C(=O)O)cc1` belongs 710 nM. Still for that read-out and setting: to `CCCN(Cc1ccc(NCc2c(O)cc(C)c3c2Oc2c(C(=O)O)cc(OC)c(C)c2OC3=O)cc1)C(=O)CO[C@@H]1C[C@H](C)CC[C@H]1C(C)C` belongs 5000 nM; to `CC(C)[C@@H]1CC[C@@H](C)C[C@H]1OCC(=O)Nc1cc(N[C@H]2CC[C@@H](C(=O)O)CC2)ccc1[N+](=O)[O-]`, 900 nM; to `COc1ccc(Oc2ccccc2CNc2ccc(CNC(=O)CO[C@@H]3C[C@H](C)CC[C@H]3C(C)C)cc2)c(C(=O)O)c1`, 1400 nM. Still for that read-out and setting: to `CC(C)[C@@H]1CC[C@@H](C)C[C@H]1OCC(=O)Nc1cc(N[C@H]2CC[C@H](C(=O)O)CC2)ccc1[N+](=O)[O-]` belongs 1100 nM; to `COc1cccc(CNc2ccc(CNC(=O)CO[C@@H]3C[C@H](C)CC[C@H]3C(C)C)cc2)c1Oc1ccc(N)cc1C(=O)O`, 700 nM. Take `COc1cc(C(=O)O)c2c(c1C)OC(=O)c1c(C)cc(O)c(CNc3cccc(CNC(=O)CO[C@@H]4C[C@H](C)CC[C@H]4C(C)C)c3)c1O2`: in data set [1], the IC50 was determined as 1400 nM. Still for that read-out and setting: to `CC(C)[C@@H]1CC[C@@H](C)C[C@H]1OCC(=O)Nc1cc(N2CCCC(C(=O)O)C2)ccc1[N+](=O)[O-]` (some centres undefined) belongs 890 nM. `COc1cc(C(=O)O)c2c(c1C)OC(=O)c1c(C)cc(O)c(CNc3ccc(CNC(=O)CO[C@@H]4C[C@H](C)CC[C@H]4C(C)C)cc3)c1O2`: the bioavailability in data set [2] stood at 23%. For the same compound, the figures for the IC50 in data set [3] and in data set [1] were 100 nM and 1400 nM, respectively.

`CC(C)[C@@H]1CC[C@@H](C)C[C@H]1OCC(=O)NCc1ccc(NCc2cc([N+](=O)[O-])ccc2Oc2cc(Oc3ccccc3)ccc2C(=O)O)cc1`: in data set [1], the midpoint of inhibition, the IC50, lay at 2600 nM. Still for that read-out and setting: under `COc1cc(C(=O)O)c2c(c1C)OC(=O)c1c(C)cc(O)c(CNc3ccc(NC(=O)CO[C@@H]4C[C@H](C)CC[C@H]4C(C)C)cc3)c1O2` stands 1100 nM; under `COc1cc(C(=O)O)c2c(c1C)OC(=O)c1c(C)cc(O)c(CN3CCC(NC(=O)CO[C@@H]4C[C@H](C)CC[C@H]4C(C)C)CC3)c1O2`, > 15000 nM; under `CC(C)[C@@H]1CC[C@@H](C)C[C@H]1OCC(=O)NCc1ccc(NCc2cc([N+](=O)[O-])ccc2Oc2ccccc2C(=O)O)cc1`, 710 nM. In data set [1], `CC(C)[C@@H]1CC[C@@H](C)C[C@H]1OCC(=O)Nc1cc(N2CCCCC2C(=O)O)ccc1[N+](=O)[O-]` (some centres undefined) showed an IC50 of 2900 nM. On the same count and under the same terms, under `CC(C)[C@@H]1CC[C@@H](C)C[C@H]1OCC(=O)NCc1ccc(NCc2cccc(C(=O)O)c2)cc1` stands 7800 nM; under `CC(C)[C@@H]1CC[C@@H](C)C[C@H]1OCC(=O)NCc1ccc(NCc2ccccc2S(=O)(=O)O)cc1`, > 15000 nM; under `CC(C)[C@@H]1CC[C@@H](C)C[C@H]1OCC(=O)Nc1cc(Oc2ccc(C(=O)O)cn2)ccc1[N+](=O)[O-]`, 2600 nM. Consider `CC(C)[C@@H]1CC[C@@H](C)C[C@H]1OCC(=O)Nc1cc(Oc2ccc(C(=O)O)cc2)ccc1[N+](=O)[O-]`, for which, in data set [2], the bioavailability amounted to 24%. The IC50 in data set [3] stood at 10 nM; in data set [1], 380 nM. The compound `CC(C)[C@@H]1CC[C@@H](C)C[C@H]1OCC(=O)NCc1ccc(NCc2ccc(C(=O)O)cc2)cc1` gave an IC50 in data set [1] of 3200 nM. Still for that read-out and setting: under `COc1ccc(Oc2cccc(F)c2CNc2ccc(CNC(=O)CO[C@@H]3C[C@H](C)CC[C@H]3C(C)C)cc2)c(C(=O)O)c1` stands 1400 nM.
